Results: PMC4467529 (Bioorganic & medicinal chemistry, 2015)
Entries after “also recorded” stand apart in the source; their conditions may differ.

What was measured:
[1] = In vitro cytotoxicity, Neutral Red assay; assay type: cell-based; details: African green monkey, Vero cells (kidney fibroblasts)
How it was run: (§1)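 Cells were kept in RPMI-1640 with 10% bovine calf serum and amikacin 60 mg/L at 37 °C, 5% CO₂. They were seeded at 25,000 cells/well and grown 24 h, then exposed 48 h to test compound diluted in serum-free medium, tested up to 25 μg/ml. Viability was read by Neutral Red, as % decrease versus vehicle. IC50 came from dose curves, in triplicate, with doxorubicin as reference.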

[2] = In vitro cytotoxicity, Neutral Red assay; assay type: cell-based; details: pig, LLC-PK11 pig kidney epithelial cells
How it was run: as §1

[3] = In vitro cytotoxicity, Neutral Red assay; assay type: cell-based; details: human, SK-OV-3 ovary carcinoma cells
How it was run: (§2)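 Cells grown in RPMI-1640 with 10% bovine calf serum and amikacin (60 mg/L), 37°C, 5% CO₂, 95% humidity. Seeded at 25,000 cells/well, grown 24 h. Test samples diluted in serum-free medium, exposure 48 h. Viable cells counted by Neutral Red uptake; % viability loss against vehicle control. IC50 from dose curves, triplicate, means reported.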

[4] = In vitro cytotoxicity, Neutral Red assay; assay type: cell-based; details: human, SK-MEL malignant melanoma cells
How it was run: as §1

[5] = system: NF-κB; assay type: cell-based, human; details: for IC50: Homo sapiens, SW1353, read-out: NF-κB IC50; for NF-κB inhibitory activity (in words): PMA-induced SW1353 cells
How it was run: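 SW1353 cells were grown in DMEM/F12 with 10% FBS and electroporated with an NF-κB luciferase plasmid (50 μg/mL; 160 V, one 70-ms pulse). They were plated at 1.25 × 10⁵ cells/well for 24 h. […] Parthenolide was the reference; Sp-1 served as control factor.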

[6] = In vitro cytotoxicity, Neutral Red assay; assay type: cell-based; details: human, BT-549 breast ductal carcinoma cells
How it was run: as §1

[7] = In vitro cytotoxicity, Neutral Red assay; assay type: cell-based; details: human, KB oral epidermal carcinoma cells
How it was run: as §2

[8] = molecular target: iNOS (Mus musculus, UniProt P29477); test: iNOS inhibitory assay in LPS-induced mouse macrophages; assay type: cell-based; details: LPS-induced RAW264.7 macrophages
[9] = system: rat paw edema; test: Carrageenan-induced rat paw edema assay; assay type: in vivo
How it was run: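 Adult albino rats of both sexes (120–150 g), pre-hydrated with 3 ml water by gavage, in groups of five. Test compound or ketorolac tromethamine was suspended in distilled water with a few drops of Tween 80 and given i.p. 1 h before 1% carrageenan s.c. into the right hind subplantar paw. Controls got saline/Tween 80.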

[10] = cited from earlier work

IC50 [5]	iNOS inhibitory activity (in words) [8]	SMILES	IC50 at 48 h [1]	IC50 at 48 h [2]	IC50 at 48 h [3]	IC50 at 48 h [4]	IC50 at 48 h [6]	IC50 at 48 h [7]	NF-κB inhibitory activity (in words) [5]	in vivo anti-inflammatory activity (in words) ([9]; rat paw edema, compared to ketorolac)	Edema thickness ±SEM, 1h ([9]; rat, 30 mg/kg intraperitoneally, 1h after induction)	Edema thickness ±SEM, 2h ([9]; rat, 30 mg/kg intraperitoneally, 2h after induction)	Edema thickness ±SEM, 3h ([9]; rat, 30 mg/kg intraperitoneally, 3h after induction)	Edema thickness ±SEM, 4h ([9]; rat, 30 mg/kg intraperitoneally, 4h after induction)	anti-inflammatory and antinociceptive activities (in words) [10]
> 25 µg/mL	–	O=c1oc2ccccc2n1CCN1CCN(CCn2c(=O)oc3ccccc32)CC1 [Compound 3a, 3,3′-(piperazine-1,4-diylbis(ethane-2,1-diyl))bis(benzo[d]oxazol-2(3H)-one)]	> 25 µg/mL	> 25 µg/mL	> 25 µg/mL	> 25 µg/mL	> 25 µg/mL	> 25 µg/mL	–	–	–	–	–	–	–
> 25 µg/mL	–	O=c1sc2ccccc2n1CCN1CCN(CCn2c(=O)sc3ccccc32)CC1 [Compound 3b, 3,3′-(2,2′-(piperazine-1,4-diyl)bis(ethane-2,1-diyl))dibenzo[d]thaizol-2(3H)-one]	> 25 µg/mL	> 25 µg/mL	> 25 µg/mL	> 25 µg/mL	> 25 µg/mL	> 25 µg/mL	–	–	–	–	–	–	–
–	–	O=c1oc2ccccc2n1CCCN1CCN(CCCn2c(=O)oc3ccccc32)CC1 [Compound 3c, 3,3′-(piperazine-1,4-diylbis(propane-3,1-diyl))bis(benzo[d]oxazol-2(3H)-one)]	> 25 µg/mL	> 25 µg/mL	> 25 µg/mL	> 25 µg/mL	> 25 µg/mL	> 25 µg/mL	–	–	–	–	–	–	–
> 25 µg/mL	–	O=c1sc2ccccc2n1CCCN1CCN(CCCn2c(=O)sc3ccccc32)CC1 [Compound 3d, 3,3′-(piperazine-1,4-diylbis(propane-3,1-diyl))bis(benzo[d]thiazol-2(3H)-one)]	> 25 µg/mL	–	> 25 µg/mL	> 25 µg/mL	> 25 µg/mL	> 25 µg/mL	–	–	–	–	–	–	–
> 25 µg/mL	no activity	O=c1oc2ccccc2n1CCCCN1CCN(CCCCn2c(=O)oc3ccccc32)CC1 [Compound 3e, 3,3′-(piperazine-1,4-diylbis(butane-4,1-diyl))bis(benzo[d]oxazol-2(3H)-one)]	> 25 µg/mL	> 25 µg/mL	> 25 µg/mL	> 25 µg/mL	> 25 µg/mL	> 25 µg/mL	–	–	–	–	–	–	–
–	no activity	O=c1sc2ccccc2n1CCCCN1CCN(CCCCn2c(=O)sc3ccccc32)CC1 [Compound 3f, 3,3′-(piperazine-1,4-diylbis(butane-4,1-diyl))bis(benzo[d]thiazol-2(3H)-one)]	> 25 µg/mL	> 25 µg/mL	> 25 µg/mL	> 25 µg/mL	> 25 µg/mL	> 25 µg/mL	–	–	–	–	–	–	–
–	–	O=c1oc2ccccc2n1CCCCCN1CCN(CCCCCn2c(=O)oc3ccccc32)CC1 [Compound 3g, 3,3′-(piperazine-1,4-diylbis(pentane-5,1-diyl))bis(benzo[d]oxazol-2(3H)-one)]	–	> 25 µg/mL	> 25 µg/mL	> 25 µg/mL	> 25 µg/mL	> 25 µg/mL	–	–	–	–	–	–	–
> 25 µg/mL	–	O=c1oc2ccccc2n1CCCCCCN1CCN(CCCCCCn2c(=O)oc3ccccc32)CC1 [Compound 3i, 3,3′-(piperazine-1,4-diylbis(hexane-6,1-diyl))bis(benzo[d]oxazol-2(3H)-one)]	> 25 µg/mL	> 25 µg/mL	> 25 µg/mL	–	–	> 25 µg/mL	devoid of any activity	–	–	–	–	–	–
> 25 µg/mL	–	O=c1oc2ccccc2n1CCCN1CCN(CCn2c(=O)oc3ccccc32)CC1 [Compound 5a, 3-(3-(4-(2-(2-oxobenzo[d]oxazol-3(2H)-yl)ethyl)piperazin-1-yl)propyl)benzo[d]oxazol-2(3H)-one]	> 25 µg/mL	> 25 µg/mL	> 25 µg/mL	> 25 µg/mL	> 25 µg/mL	> 25 µg/mL	–	–	–	–	–	–	–
> 25 µg/mL	–	O=c1sc2ccccc2n1CCCN1CCN(CCn2c(=O)sc3ccccc32)CC1 [Compound 5b, 3-(3-(4-(2-(2-oxobenzo[d]thiazol-3(2H)-yl)ethyl)piperazin-1-yl)propyl)benzo[d]thiazol-2(3H)-one]	> 25 µg/mL	–	> 25 µg/mL	> 25 µg/mL	> 25 µg/mL	> 25 µg/mL	–	–	–	–	–	–	–
> 25 µg/mL	–	O=c1oc2ccccc2n1CCCCN1CCN(CCn2c(=O)oc3ccccc32)CC1 [Compound 5c, 3-(2-(4-(4-(2-oxobenzo[d]oxazol-3(2H)-yl)butyl)piperazin-1-yl)ethyl)benzo[d]oxazol-2(3H)-one]	> 25 µg/mL	> 25 µg/mL	> 25 µg/mL	> 25 µg/mL	> 25 µg/mL	> 25 µg/mL	–	–	–	–	–	–	–
> 25 µg/mL	–	O=c1sc2ccccc2n1CCCCN1CCN(CCn2c(=O)sc3ccccc32)CC1 [Compound 5d, 3-(2-(4-(4-(2-oxobenzo[d]thiazol-3(2H)-yl)butyl)piperazin-1-yl)ethyl)benzo[d]thiazol-2(3H)-one]	> 25 µg/mL	> 25 µg/mL	> 25 µg/mL	> 25 µg/mL	> 25 µg/mL	> 25 µg/mL	–	–	–	–	–	–	–
–	–	O=c1oc2ccccc2n1CCCCCN1CCN(CCn2c(=O)oc3ccccc32)CC1 [Compound 5e, 3-(5-(4-(2-(2-oxobenzo[d]oxazol-3(2H)-yl)ethyl)piperazin-1-yl)pentyl)benzo[d]oxazol-2(3H)-one]	> 25 µg/mL	> 25 µg/mL	> 25 µg/mL	> 25 µg/mL	> 25 µg/mL	> 25 µg/mL	–	–	–	–	–	–	–
–	–	O=c1sc2ccccc2n1CCCCCCN1CCN(CCn2c(=O)sc3ccccc32)CC1 [Compound 5h, 3-(6-(4-(2-(2-oxobenzo[d]thiazol-3(2H)-yl)ethyl)piperazin-1-yl)hexyl)benzo[d]thiazol-2(3H)-one]	–	–	–	–	–	–	moderately active	–	–	–	–	–	–
–	–	O=c1sc2ccccc2n1CCCCN1CCN(CCCn2c(=O)sc3ccccc32)CC1 [Compound 5j, 3-(3-(4-(4-(2-oxobenzo[d]thiazol-3(2H)-yl)butyl)piperazin-1-yl)propyl)benzo[d]thiazol-2(3H)-one]	–	–	–	–	–	–	moderately active	–	–	–	–	–	–
> 25 µg/mL	–	O=c1oc2ccccc2n1CCCCCCN1CCN(CCCn2c(=O)oc3ccccc32)CC1 [Compound 5m, 3-(3-(4-(6-(2-oxobenzo[d]oxazol-3(2H)-yl)hexyl)piperazin-1-yl)propyl)benzo[d]oxazol-2(3H)-one]	> 25 µg/mL	> 25 µg/mL	> 25 µg/mL	> 25 µg/mL	> 25 µg/mL	> 25 µg/mL	–	–	–	–	–	–	–
–	–	O=c1sc2ccccc2n1CCCCCCN1CCN(CCCn2c(=O)sc3ccccc32)CC1 [Compound 5n, 3-(3-(4-(6-(2-oxobenzo[d]thiazol-3(2H)-yl)hexyl)piperazin-1-yl)propyl)benzo[d]thiazol-2(3H)-one]	> 25 µg/mL	> 25 µg/mL	> 25 µg/mL	–	–	> 25 µg/mL	moderately active	–	–	–	–	–	–
> 25 µg/mL	–	O=c1oc2ccccc2n1CCCCCN1CCN(CCCCn2c(=O)oc3ccccc32)CC1 [Compound 5o, 3-(5-(4-(4-(2-oxobenzo[d]oxazol-3(2H)-yl)butyl)piperazin-1-yl)pentyl)benzo[d]oxazol-2(3H)-one]	–	> 25 µg/mL	> 25 µg/mL	> 25 µg/mL	> 25 µg/mL	> 25 µg/mL	–	–	–	–	–	–	–
–	–	O=c1oc2ccccc2n1CCCCCCN1CCN(CCCCn2c(=O)oc3ccccc32)CC1 [Compound 5q, 3-(6-(4-(4-(2-oxobenzo[d]oxazol-3(2H)-yl)butyl)piperazin-1-yl)hexyl)benzo[d]oxazol-2(3H)-one]	> 25 µg/mL	> 25 µg/mL	> 25 µg/mL	> 25 µg/mL	> 25 µg/mL	> 25 µg/mL	–	–	–	–	–	–	–
–	–	c1ccc2sc(SCCCCN3CCN(CCCCSc4nc5ccccc5s4)CC3)nc2c1 [Compound 8b, 1,4-bis(4-(benzo[d]thiazol-2-ylthio)butyl)piperazine]	> 25 µg/mL	> 25 µg/mL	> 25 µg/mL	–	> 25 µg/mL	–	–	significant anti-inflammatory and analgesic activity; also recorded: most active dimer; also recorded: promising in vivo activity which was comparable to indomethacin and ketorolac	56.48 ± 2.14 ×10^−2 mm	55.6 ± 2.09 ×10^−2 mm	61.32 ± 1.67 ×10^−2 mm	103.54 ± 1.77 ×10^−2 mm	–
–	–	O=C(c1ccccc1)c1ccc2[nH]c(=O)sc2c1 [Compound S-14080]	–	–	–	–	–	–	–	–	–	–	–	–	superior to acetylsalicylic acid and equivalent to glafenine
